Data published in ChEMBL document CHEMBL1131592, “DNA-Directed alkylating agents. 7. Synthesis, DNA interaction, and antitumor activity of bis(hydroxymethyl)- and bis(carbamate)-substituted pyrrolizines and imidazoles” (J Med Chem, 1998).
pIC50: −log10 of the molar value.

Experiments:
P388 = assay: Compound was evaluated for reduction in P388 (type I DNA) cell numbers to 50% of control values after a 72 hour exposure.; assay type: functional, cell-based; conditions: Mus musculus, P388, 72 h
Method in brief: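 P388 murine leukemia cells, log-phase cultures; drug present throughout 72 h growth period. IC50 = nominal drug concentration reducing cell density to 50% of control; eight control wells per plate. Averages of at least two (table footnote: three) independent determinations.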

Nucleic Acid = assay: Rate constants (1/s x 10e4) for loss of compound when incubated with calf thymus DNA in SHE buffer (pH 7.0) at 37 degree Centigrade, as determined by HPLC; assay type: nucleic-acid assay; conditions: Bos taurus
Method in brief: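 Aliquots extracted into 1-butanol with NaOAc; unreacted drug quantified by C-18 reverse-phase HPLC, 254 nm. kobs (hydrolysis plus alkylation) from ln(peak area) vs time fit.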

SMILES | pIC50 (P388) | k obs (Nucleic Acid) [s⁻¹]
CSc1nc(CO)c(CO)n1CCCc1ccc(NC(=O)c2ccc(Nc3ccnc4ccccc34)cc2)cc1 | < 4.70 | –
CNC(=O)OCc1ncn(CCCc2ccc(Nc3c4ccccc4nc4ccccc34)cc2)c1COC(=O)NC | 4.80 | –
O=C(Nc1ccc(CCc2c(CO)c(CO)c3n2CCC3)cc1)c1ccc(Nc2ccnc3ccccc23)cc1 | 7.52 | 0.000158
OCc1c(CO)c2n(c1CCCc1ccc(Nc3c4ccccc4nc4ccccc34)cc1)CCC2 | 5.89 | 0.000187
O=C(Nc1ccc(CCCc2c(CO)c(CO)c3n2CCC3)cc1)c1ccc(Nc2ccnc3ccccc23)cc1 | 6.96 | 0.000186
OCc1ncn(CCCc2ccc(Nc3c4ccccc4nc4ccccc34)cc2)c1CO | 4.92 | –
CNC(=O)OCc1nc(SC)n(C)c1COC(=O)NC | < 4.70 | 0.000134
O=C(Nc1ccc(CCCn2cnc(CO)c2CO)cc1)c1ccc(Nc2ccnc3ccccc23)cc1 | < 4.70 | –
CNC(=O)OCc1nc(SC)n(CCCc2ccc(Nc3c4ccccc4nc4ccccc34)cc2)c1COC(=O)NC | 6.10 | 0.000161
CNC(=O)OCc1ncn(CCCc2ccc(NC(=O)c3ccc(Nc4ccnc5ccccc45)cc3)cc2)c1COC(=O)NC | < 4.70 | –
CSc1nc(CO)c(CO)n1CCCc1ccc(Nc2c3ccccc3nc3ccccc23)cc1 | 5.89 | –
CNC(=O)OCc1nc(SC)n(CCCc2ccc(NC(=O)c3ccc(Nc4ccnc5ccccc45)cc3)cc2)c1COC(=O)NC | 4.96 | 8.8e-05
